Measured values as given in ChEMBL document CHEMBL5712883, “RNA polymerase II stalling promotes nucleosome occlusion and pTEFb recruitment to drive immortalization by Epstein-Barr virus” (PLoS Pathog, 2011).
Active and inactive are the calls of the source. No cut-off for these calls is given here.

Legend:
Assay type in all cases: cell-based
[1] = biological target: T1, CDK9/cyclin T1 (Homo sapiens) (UniProt O60563+P50750); assay: Inhibition of CDK9/Cyclin T1 in human Mutu-3 cells assessed as reduction in H4 histone acetylation at +34 distal EBV genome region at 500 nM incubated for 2 hrs by CHIP assay
[2] = biological target: T1, CDK9/cyclin T1 (Homo sapiens); assay: Inhibition of CDK9/Cyclin T1 in human Mutu-3 cells assessed as reduction in H3 histone acetylation at -317 distal EBV genome region at 500 nM incubated for 2 hrs by CHIP assay
[3] = biological target: T1, CDK9/cyclin T1 (Homo sapiens); assay: Inhibition of CDK9/Cyclin T1 in human Mutu-3 cells assessed as effect on cp-pre-initiation complex assembly at +38667 distal EBV genome region at 500 nM incubated for 2 hrs by CHIP assay
[4] = biological target: T1, CDK9/cyclin T1 (Homo sapiens); assay: Inhibition of CDK9/Cyclin T1 in human Mutu-3 cells assessed as increase in fold change pTEFb/Brd4 complex
[5] = biological target: T1, CDK9/cyclin T1 (Homo sapiens); assay: Inhibition of CDK9/Cyclin T1 in human Mutu-3 cells assessed as effect on cp-pre-initiation complex assembly at +48 distal EBV genome region at 500 nM incubated for 2 hrs by CHIP assay
[6] = biological target: T1, CDK9/cyclin T1 (Homo sapiens); assay: Inhibition of CDK9/Cyclin T1 in human Mutu-3 cells assessed as effect on cp-pre-initiation complex assembly at -208 distal EBV genome region at 500 nM incubated for 2 hrs by CHIP assay
[7] = biological target: T1, CDK9/cyclin T1 (Homo sapiens); assay: Inhibition of CDK9/Cyclin T1 in human Mutu-3 cells assessed as effect on cp-pre-initiation complex assembly at +30896 distal EBV genome region at 500 nM incubated for 2 hrs by CHIP assay
[8] = biological target: T1, CDK9/cyclin T1 (Homo sapiens); assay: Inhibition of CDK9/Cyclin T1 in human Mutu-3 cells assessed as reduction in RNA pol II C-terminal domain phosphorylation on serine 5 at W repeat EBV genome region at 500 nM incubated for 2 hrs by CHIP assay
[9] = biological target: T1, CDK9/cyclin T1 (Homo sapiens); assay: Inhibition of CDK9/Cyclin T1 in human B cell transfected with EBV assessed as reduction in RNA pol II C-terminal domain phosphorylation on serine 5 at +48 distal EBV genome region at 500 nM incubated for 2 hrs in presence of beta-estradiol by CHIP assay
[10] = biological target: T1, CDK9/cyclin T1 (Homo sapiens); assay: Inhibition of CDK9/Cyclin T1 in human Mutu-3 cells assessed as reduction in H3 histone acetylation at +34 distal EBV genome region at 500 nM incubated for 2 hrs by CHIP assay
[11] = biological target: T1, CDK9/cyclin T1 (Homo sapiens); assay: Inhibition of CDK9/Cyclin T1 in human Mutu-3 cells assessed as effect on cp-pre-initiation complex assembly at +295 distal EBV genome region at 500 nM incubated for 2 hrs by CHIP assay
[12] = biological target: T1, CDK9/cyclin T1 (Homo sapiens); assay: Inhibition of CDK9/Cyclin T1 in human B cell transfected with EBV assessed as reduction in RNA pol II C-terminal domain phosphorylation on serine 5 at +59014 distal EBV genome region at 500 nM incubated for 2 hrs in presence of beta-estradiol by CHIP assay
[13] = biological target: T1, CDK9/cyclin T1 (Homo sapiens); assay: Inhibition of CDK9/Cyclin T1 in human Mutu-3 cells assessed as reduction in H4 histone acetylation at -317 distal EBV genome region at 500 nM incubated for 2 hrs by CHIP assay
[14] = biological target: T1, CDK9/cyclin T1 (Homo sapiens); assay: Inhibition of CDK9/Cyclin T1 in human Mutu-3 cells assessed as reduction in RNA pol II C-terminal domain phosphorylation on serine 5 at +38828 distal EBV genome region at 500 nM incubated for 2 hrs by CHIP assay
[15] = biological target: T1, CDK9/cyclin T1 (Homo sapiens); assay: Inhibition of CDK9/Cyclin T1 in human Mutu-3 cells assessed as reduction in BRD4 at +34 distal EBV genome region at 500 nM incubated for 2 hrs by CHIP assay
[16] = biological target: T1, CDK9/cyclin T1 (Homo sapiens); assay: Inhibition of CDK9/Cyclin T1 in human Mutu-3 cells assessed as reduction in H3 histone acetylation at +2238 distal EBV genome region at 500 nM incubated for 2 hrs by CHIP assay
[17] = biological target: T1, CDK9/cyclin T1 (Homo sapiens); assay: Inhibition of CDK9/Cyclin T1 in human Mutu-3 cells assessed as decrease in Cp-initiated EBNA 2 transcription at 25 to 50 uM incubated for 24 hrs by Q-PCR analysis; conditions: dose 25-50 µM
In short: (§1)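 Mutu III cells seeded at 5×10^5 cells/ml and given DRB or flavopiridol at the stated concentrations, with DMSO as control, for 24 hrs. cDNA was made from 10^5 cells with a cells-to-Ct SYBR kit. Q-PCR used cDNA-specific EBNA 2, EBNA 1 (YUK) or LMP1 primers, with actin as endogenous control, and was analysed by relative quantification (ddCt) against 24 hr control samples.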

[18] = biological target: T1, CDK9/cyclin T1 (Homo sapiens); assay: Inhibition of CDK9/Cyclin T1 in human Mutu-3 cells assessed as reduction in H4 histone acetylation at +1564 distal EBV genome region at 500 nM incubated for 2 hrs by CHIP assay
[19] = biological target: T1, CDK9/cyclin T1 (Homo sapiens); assay: Inhibition of CDK9/Cyclin T1 in human Mutu-3 cells assessed as decrease in Cp-initiated EBNA 1 transcription at 25 to 50 uM incubated for 24 hrs by Q-PCR analysis; conditions: dose 25-50 µM; in short: as §1
[20] = biological target: T1, CDK9/cyclin T1 (Homo sapiens); assay: Inhibition of CDK9/Cyclin T1 in human Mutu-3 cells assessed as reduction in RNA pol II C-terminal domain phosphorylation on serine 5 at +295 distal EBV genome region at 500 nM incubated for 2 hrs by CHIP assay
[21] = biological target: T1, CDK9/cyclin T1 (Homo sapiens); assay: Inhibition of CDK9/Cyclin T1 in human Mutu-3 cells assessed as decrease in Cp-initiated LMP1 transcription at 25 to 50 uM incubated for 24 hrs by Q-PCR analysis; conditions: dose 25-50 µM; in short: as §1
[22] = biological target: T1, CDK9/cyclin T1 (Homo sapiens); assay: Inhibition of CDK9/Cyclin T1 in human B cell transfected with EBV assessed as reduction in RNA pol II C-terminal domain phosphorylation on serine 5 at -208 distal EBV genome region at 500 nM incubated for 2 hrs in presence of beta-estradiol by CHIP assay
[23] = biological target: T1, CDK9/cyclin T1 (Homo sapiens); assay: Inhibition of CDK9/Cyclin T1 in human Mutu-3 cells assessed as reduction in RNA pol II C-terminal domain phosphorylation on serine 5 at +38667 distal EBV genome region at 500 nM incubated for 2 hrs by CHIP assay
[24] = biological target: T1, CDK9/cyclin T1 (Homo sapiens); assay: Inhibition of CDK9/Cyclin T1 in human Mutu-3 cells assessed as reduction in BRD4 at +2238 distal EBV genome region at 500 nM incubated for 2 hrs by CHIP assay
[25] = biological target: T1, CDK9/cyclin T1 (Homo sapiens); assay: Inhibition of CDK9/Cyclin T1 in human Mutu-3 cells assessed as reduction in RNA pol II C-terminal domain phosphorylation on serine 5 at -208 distal EBV genome region at 500 nM incubated for 2 hrs by CHIP assay
[26] = biological target: T1, CDK9/cyclin T1 (Homo sapiens); assay: Inhibition of CDK9/Cyclin T1 in human Mutu-3 cells assessed as reduction in H3 histone acetylation at +1564 distal EBV genome region at 500 nM incubated for 2 hrs by CHIP assay
[27] = biological target: T1, CDK9/cyclin T1 (Homo sapiens); assay: Inhibition of CDK9/Cyclin T1 in human B cell transfected with EBV assessed as reduction in RNA pol II C-terminal domain phosphorylation on serine 5 at +50024 distal EBV genome region at 500 nM incubated for 2 hrs in presence of beta-estradiol by CHIP assay
[28] = biological target: T1, CDK9/cyclin T1 (Homo sapiens); assay: Inhibition of CDK9/Cyclin T1 in human Mutu-3 cells assessed as reduction in H4 histone acetylation at +2238 distal EBV genome region at 500 nM incubated for 2 hrs by CHIP assay
[29] = biological target: T1, CDK9/cyclin T1 (Homo sapiens); assay: Inhibition of CDK9/Cyclin T1 in human HeLa cells stably transfected Flag-tagged CDK9 assessed as increase in fold change pTEFb/Brd4 complex at 1 mM by western analysis
[30] = biological target: T1, CDK9/cyclin T1 (Homo sapiens); assay: Inhibition of CDK9/Cyclin T1 in human B cell transfected with EBV assessed as reduction in RNA pol II C-terminal domain phosphorylation on serine 5 at +75615 distal EBV genome region at 500 nM incubated for 2 hrs in presence of beta-estradiol by CHIP assay
[31] = biological target: T1, CDK9/cyclin T1 (Homo sapiens); assay: Inhibition of CDK9/Cyclin T1 in human Mutu-3 cells assessed as reduction in H4 histone acetylation at +574 distal EBV genome region at 500 nM incubated for 2 hrs by CHIP assay
[32] = biological target: T1, CDK9/cyclin T1 (Homo sapiens); assay: Inhibition of CDK9/Cyclin T1 in human B cell transfected with EBV assessed as reduction in RNA pol II C-terminal domain phosphorylation on serine 5 at +40493 distal EBV genome region at 500 nM incubated for 2 hrs in presence of beta-estradiol by CHIP assay
[33] = biological target: T1, CDK9/cyclin T1 (Homo sapiens); assay: Inhibition of CDK9/Cyclin T1 in human Mutu-3 cells assessed as effect on cp-pre-initiation complex assembly at +38828 distal EBV genome region at 500 nM incubated for 2 hrs by CHIP assay
[34] = biological target: T1, CDK9/cyclin T1 (Homo sapiens); assay: Inhibition of CDK9/Cyclin T1 in human B cell transfected with EBV assessed as reduction in RNA pol II C-terminal domain phosphorylation on serine 5 at +30896 distal EBV genome region at 500 nM incubated for 2 hrs in presence of beta-estradiol by CHIP assay
[35] = biological target: T1, CDK9/cyclin T1 (Homo sapiens); assay: Inhibition of CDK9/Cyclin T1 in human Mutu-3 cells assessed as reduction in H3 histone acetylation at +574 distal EBV genome region at 500 nM incubated for 2 hrs by CHIP assay
[36] = biological target: T1, CDK9/cyclin T1 (Homo sapiens); assay: Inhibition of CDK9/Cyclin T1 in human Mutu-3 cells assessed as reduction in RNA pol II C-terminal domain phosphorylation on serine 5 at +30896 distal EBV genome region at 500 nM incubated for 2 hrs by CHIP assay
[37] = biological target: T1, CDK9/cyclin T1 (Homo sapiens); assay: Inhibition of CDK9/Cyclin T1 in human Mutu-3 cells assessed as reduction in BRD4 at +1564 distal EBV genome region at 500 nM incubated for 2 hrs by CHIP assay
[38] = biological target: T1, CDK9/cyclin T1 (Homo sapiens); assay: Inhibition of CDK9/Cyclin T1 in human Mutu-3 cells assessed as reduction in RNA pol II C-terminal domain phosphorylation on serine 5 at +48 distal EBV genome region at 500 nM incubated for 2 hrs by CHIP assay
[39] = biological target: T1, CDK9/cyclin T1 (Homo sapiens); assay: Inhibition of CDK9/Cyclin T1 in human Mutu-3 cells assessed as reduction in BRD4 at +574 distal EBV genome region at 500 nM incubated for 2 hrs by CHIP assay
[40] = biological target: T1, CDK9/cyclin T1 (Homo sapiens); assay: Inhibition of CDK9/Cyclin T1 in human B cell transfected with EBV assessed as reduction in RNA pol II C-terminal domain phosphorylation on serine 5 at +295 distal EBV genome region at 500 nM incubated for 2 hrs in presence of beta-estradiol by CHIP assay
[41] = biological target: T1, CDK9/cyclin T1 (Homo sapiens); assay: Inhibition of CDK9/Cyclin T1 in human Mutu-3 cells assessed as reduction in BRD4 at -317 distal EBV genome region at 500 nM incubated for 2 hrs by CHIP assay

OC[C@H]1O[C@@H](n2cnc3cc(Cl)c(Cl)cc32)[C@H](O)[C@@H]1O
inhibition [1]: Active | inhibition [2]: Active | inhibition [3]: inactive | fold change (FC) [4]: 2 | inhibition [5]: inactive | inhibition [6]: inactive | inhibition [7]: inactive | inhibition [8]: Active | inhibition [9]: Active | inhibition [10]: Active | inhibition [11]: inactive | inhibition [12]: Active | inhibition [13]: Active | inhibition [14]: Active | inhibition [15]: Active | inhibition [16]: Active | inhibition [17]: Active | inhibition [18]: Active | inhibition [19]: Active | inhibition [20]: Active | inhibition [21]: inactive | inhibition [22]: Active | inhibition [23]: Active | inhibition [24]: Active | inhibition [25]: Active | inhibition [26]: Active | inhibition [27]: Active | inhibition [28]: Active | fold change (FC) [29]: 2 | inhibition [30]: Active | inhibition [31]: Active | inhibition [32]: Active | inhibition [33]: inactive | inhibition [34]: Active | inhibition [35]: Active | inhibition [36]: Active | inhibition [37]: Active | inhibition [38]: Active | inhibition [39]: Active | inhibition [40]: Active | inhibition [41]: Active
